In brackets after ≈: the same amount, converted by molar mass. Activity calls are given as the source filed them. The rule behind the calls is not given here.
Assays:
Myzus persicae [1] = experiment: Insecticidal activity against adult Myzus persicae (green peach aphid) in compound treated cabbage leaves assessed as mortality at 12.5 mg/L at 25 degC and 85% RH for 24 hr; format: functional
In short: (§1)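 Aphids exposed to treated leaf at 200, 50 and 12.5 mg/L. Mortality corrected for untreated controls with Abbott's formula.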

Myzus persicae [2] = experiment: Insecticidal activity against adult Myzus persicae (green peach aphid) in compound treated cabbage leaves assessed as mortality at 200 mg/L at 25 degC and 85% RH for 24 hr; format: functional; in short: as §1
Myzus persicae [3] = experiment: Insecticidal activity against adult Myzus persicae (green peach aphid) in compound treated cabbage leaves assessed as mortality at 50 mg/L at 25 degC and 85% RH for 24 hr; format: functional; in short: as §1
Plutella xylostella = experiment: Larvicidal activity against second instar Plutella xylostella (diamondback moth) in compound treated cabbage leaves assessed as mortality at 600 mg/L measured after 3 days; format: functional; conditions: 72 h
In short: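 Lab-reared field-collected stock (Haidian, Beijing), second-instar larvae. Leaf-dip assay: 2.0 cm cabbage leaf disks dipped 5 s in test solution, air-dried, then placed in a 6.0 cm tube lined with filter paper. Larvae added within 10 s. Mortality (%) scored 3 days after treatment, two replicates.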

Myzus persicae [4] = experiment: Insecticidal activity against adult Myzus persicae (green peach aphid) in compound treated cabbage leaves assessed as mortality at 600 mg/L at 25 degC and 85% RH for 24 hr; format: functional
Myzus persicae [5] = experiment: Insecticidal activity against adult Myzus persicae (green peach aphid) in compound treated cabbage leaves assessed as mortality at 25 degC and 85% RH for 24 hr; format: functional
Myzus persicae [6] = experiment: Stomach toxicity in adult Myzus persicae (green peach aphid) in compound treated cabbage leaves assessed as mortality at 600 mg/L at 25 degC and 85% RH for 24 hr; format: functional, organism-based

Compound | mortality at 12.5 µg/mL (Myzus persicae [1]) [%] | mortality at 200 µg/mL (Myzus persicae [2]) [%] | mortality at 50 µg/mL (Myzus persicae [3]) [%] | mortality at 600 µg/mL (Plutella xylostella) [%] | mortality at 600 µg/mL (Myzus persicae [4]) [%] | LC50 (Myzus persicae [5]) [µg/mL] | Activity (Myzus persicae [6])
CCCCNC(=O)c1ccc(Cl)cc1C(=O)NN=Cc1ccc(C(F)(F)F)cc1 | 12.5 | 49.3 | 22.9 | 33.3 | 96.6 | 130 (≈ 305 µM) | Active
CCCCNC(=O)c1ccc(Cl)cc1C(=O)NN=Cc1ccccc1F | 9.7 | 39.6 | 34 | 22.2 | 94.6 | 122 (≈ 324 µM) | Active
Cc1ccc(C=NNC(=O)c2cc(Cl)ccc2C(=O)NC2CCCCC2)o1 | 0 | 16 | 7.3 | 33.3 | 93 | 271 (≈ 700 µM) | Active
O=C(NN=Cc1ccc(O)cc1)c1cc(Cl)ccc1C(=O)NC1CCCCC1 | 25.7 | 24.6 | 19.4 | 55.6 | 92.6 | 244 (≈ 611 µM) | Active
Cc1ccc(C=NNC(=O)c2cc(Cl)ccc2C(=O)NC(C)C)o1 | 13.8 | 50 | 16.9 | 44.4 | 96.4 | 122 (≈ 350 µM) | Active
CC(C)NC(=O)c1ccc(Cl)cc1C(=O)NN=Cc1ccccc1Cl | 16.3 | 28.2 | 12.5 | 33.3 | 92.9 | 171 (≈ 451 µM) | Active
CC(C)NC(=O)c1ccc(Cl)cc1C(=O)NN=Cc1cccs1 | 24 | 45.5 | 30.3 | 0 | 98.7 | 70.5 (≈ 202 µM) | Active
Cc1cc(C(F)(C(F)(F)F)C(F)(F)F)ccc1NC(=O)c1cccc(I)c1C(=O)NC(C)(C)CS(C)(=O)=O [FLUBENDIAMIDE] | – | – | – | – | – | 184 (≈ 270 µM) | –
Cc1ccsc1C=NNC(=O)c1cc(Cl)ccc1C(=O)NC1CCCCC1 | 22.4 | 45.2 | 41.7 | 11.1 | 90.6 | 58.9 (≈ 146 µM) | Active
Cc1nn(-c2ccccc2)c(Cl)c1C=NNC(=O)c1cc(Cl)ccc1C(=O)NC1CCCCC1 | 16.7 | 9.5 | 9.1 | 66.7 | 91.9 | 266 (≈ 534 µM) | Active
Cc1ccsc1C=NNC(=O)c1cc(Cl)ccc1C(=O)NC(C)C | 16.3 | 56.1 | 25.5 | 44.4 | 90.6 | 124 (≈ 342 µM) | Active
Cc1ccc(C=NNC(=O)c2cc(Cl)ccc2C(=O)NC(C)C)s1 | 29.3 | 52.3 | 32.7 | 55.6 | 100 | 76.2 (≈ 209 µM) | Active
CC(C)NC(=O)c1ccc(Cl)cc1C(=O)NN=Cc1ccc(O)cc1 | 5.4 | 55.6 | 16.9 | 55.6 | 100 | 129 (≈ 357 µM) | Active
O=C(NN=Cc1cccs1)c1cc(Cl)ccc1C(=O)NC1CCCCC1 | 19.6 | 37.8 | 13.5 | 33.3 | 98.8 | 113 (≈ 290 µM) | Active
CCCCNC(=O)c1ccc(Cl)cc1C(=O)NN=Cc1ccc(F)cc1 | 19 | 20 | 18.6 | 33.3 | 97.7 | 310 (≈ 825 µM) | Active
O=C(NN=Cc1ccco1)c1cc(Cl)ccc1C(=O)NC1CCCCC1 | 8.2 | 15.7 | 20 | 33.3 | 100 | 221 (≈ 592 µM) | Active
CCCCNC(=O)c1ccc(Cl)cc1C(=O)NN=Cc1cccs1 | 9.4 | 35.7 | 23.3 | 44.4 | 98.6 | 124 (≈ 341 µM) | Active
O=C(NN=Cc1ccccc1F)c1cc(Cl)ccc1C(=O)NC1CCCCC1 | 5.9 | 23.8 | 8.3 | 33.3 | 90.2 | 276 (≈ 687 µM) | Active
CC(C)NC(=O)c1ccc(Cl)cc1C(=O)NN=Cc1ccco1 | 18.6 | 29.3 | 25.4 | 44.4 | 100 | 161 (≈ 484 µM) | Active
CCCCNC(=O)c1ccc(Cl)cc1C(=O)NN=Cc1ccco1 | 0 | 20 | 11.7 | 44.4 | 100 | 234 (≈ 673 µM) | Active
O=C(NN=Cc1ccccc1Cl)c1cc(Cl)ccc1C(=O)NC1CCCCC1 | 26.2 | 41.3 | 28 | 66.7 | 100 | 148 (≈ 355 µM) | Active
CC(C)NC(=O)c1ccc(Cl)cc1C(=O)NN=Cc1ccc(F)cc1 | 21.9 | 57.8 | 52.8 | 100 | 91.3 | 68.1 (≈ 188 µM) | Active

Source: ChEMBL document CHEMBL3044924, “Design, synthesis, and insecticidal activities of phthalamides containing a hydrazone substructure” (2010)
